Reference: ChEMBL document CHEMBL3864137, “Design, Synthesis, and Pharmacological Evaluation of 2-(2,5-Dimethyl-5,6,7,8-tetrahydroquinolin-8-yl)-N-aryl Propanamides as Novel Smoothened (Smo) Antagonists” (J Med Chem, 2016)
Calls of active or inactive are those of the source. The calls are words filed in the database; no cut-off is given here.

Legend:
[1] = biological target: Voltage-gated inwardly rectifying potassium channel KCNH2 (Homo sapiens, UniProt Q12809); assay: Inhibition of human ERG
Protein smoothened = Protein smoothened (Mus musculus, UniProt P56726); assay: Inhibition of Smo-mediated Hh signalling pathway in mouse Shh Light2 cells by Gli-luciferase reporter gene assay; assay type: cell-based
Procedure, shortened: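 Light II cells (NIH-3T3 stably carrying a Gli-responsive firefly luciferase reporter plus a Renilla luciferase vector), seeded in 96-well plates and treated. Firefly/Renilla activity in the lysates read by dual luciferase assay on a luminometer. IC50 is the mean ± SD of three separate experiments.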

[2] = Cytotoxicity against human KB cells; assay type: toxicity, cell-based
[3] = biological target: Protein smoothened (Homo sapiens) (UniProt Q99835); assay: Antagonist activity at wild-type Smo (unknown origin) expressed in mouse Shh Light2 cells assessed as suppression of Gli-mRNA expression measured after 36 hrs by dual luciferase reporter gene assay; assay type: cell-based; conditions: in the assay text read “Gli-luciferase activity” for “Gli-mRNA expression”
Procedure, shortened: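 Light II cells transfected with wild-type Smo plasmid to drive Gli-luciferase, exposed to compound for 36 h, then harvested for dual luciferase reporter assay. Mean ± SD.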

Medulloblastoma cell = assay: Antiproliferative activity against mouse medulloblastoma cells isolated from Ptch+/- p53-/- mouse measured after 72 hrs by MTS assay; assay type: functional
Procedure, shortened: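 Medulloblastoma cells from Ptch+/-;p53-/- allografts in nude mice, minced and collagenase-digested, grown in Neurobasal A with B-27, EGF 20 ng/ml, bFGF 20 ng/ml, nonessential amino acids and N-acetyl cysteine 60 µg/ml. Seeded in 96-well plates, treated 72 h, viability read by MTS; mean ± SD.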

HEK293 = assay: Inhibition of TNF-alpha stimulated NFkappaB transactivation in HEK293 cells at 20 uM measured after 24 hrs by dual luciferase reporter gene assay; assay type: cell-based; conditions: Homo sapiens
Procedure, shortened: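 HEK293 cells stimulated with TNF-α and treated for 24 h, then lysed for dual luciferase reporter analysis of NF-κB activity. Mean ± SD.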

Chain of Protein smoothened (P56726 whole entry): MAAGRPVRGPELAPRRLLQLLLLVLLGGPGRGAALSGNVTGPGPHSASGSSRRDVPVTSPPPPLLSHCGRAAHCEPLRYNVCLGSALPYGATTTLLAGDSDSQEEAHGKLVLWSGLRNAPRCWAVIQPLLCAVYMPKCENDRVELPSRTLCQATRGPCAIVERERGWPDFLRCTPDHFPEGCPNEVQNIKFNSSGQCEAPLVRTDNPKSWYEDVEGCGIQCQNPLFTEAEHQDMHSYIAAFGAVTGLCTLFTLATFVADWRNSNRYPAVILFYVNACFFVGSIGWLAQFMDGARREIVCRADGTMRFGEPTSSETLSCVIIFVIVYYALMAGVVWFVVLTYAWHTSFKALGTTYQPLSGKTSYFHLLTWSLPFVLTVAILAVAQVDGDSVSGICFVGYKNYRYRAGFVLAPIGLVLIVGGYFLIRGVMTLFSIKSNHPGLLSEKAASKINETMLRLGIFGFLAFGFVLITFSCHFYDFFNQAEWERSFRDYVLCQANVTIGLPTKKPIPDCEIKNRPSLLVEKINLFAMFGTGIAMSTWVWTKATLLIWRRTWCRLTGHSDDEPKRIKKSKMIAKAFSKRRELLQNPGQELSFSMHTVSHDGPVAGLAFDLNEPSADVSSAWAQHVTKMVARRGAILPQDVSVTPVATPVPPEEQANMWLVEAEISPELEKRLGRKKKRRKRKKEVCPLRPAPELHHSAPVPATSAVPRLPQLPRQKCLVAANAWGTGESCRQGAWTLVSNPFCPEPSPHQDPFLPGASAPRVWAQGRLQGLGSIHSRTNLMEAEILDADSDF
Chain of Voltage-gated inwardly rectifying potassium channel KCNH2 (Q12809 whole entry): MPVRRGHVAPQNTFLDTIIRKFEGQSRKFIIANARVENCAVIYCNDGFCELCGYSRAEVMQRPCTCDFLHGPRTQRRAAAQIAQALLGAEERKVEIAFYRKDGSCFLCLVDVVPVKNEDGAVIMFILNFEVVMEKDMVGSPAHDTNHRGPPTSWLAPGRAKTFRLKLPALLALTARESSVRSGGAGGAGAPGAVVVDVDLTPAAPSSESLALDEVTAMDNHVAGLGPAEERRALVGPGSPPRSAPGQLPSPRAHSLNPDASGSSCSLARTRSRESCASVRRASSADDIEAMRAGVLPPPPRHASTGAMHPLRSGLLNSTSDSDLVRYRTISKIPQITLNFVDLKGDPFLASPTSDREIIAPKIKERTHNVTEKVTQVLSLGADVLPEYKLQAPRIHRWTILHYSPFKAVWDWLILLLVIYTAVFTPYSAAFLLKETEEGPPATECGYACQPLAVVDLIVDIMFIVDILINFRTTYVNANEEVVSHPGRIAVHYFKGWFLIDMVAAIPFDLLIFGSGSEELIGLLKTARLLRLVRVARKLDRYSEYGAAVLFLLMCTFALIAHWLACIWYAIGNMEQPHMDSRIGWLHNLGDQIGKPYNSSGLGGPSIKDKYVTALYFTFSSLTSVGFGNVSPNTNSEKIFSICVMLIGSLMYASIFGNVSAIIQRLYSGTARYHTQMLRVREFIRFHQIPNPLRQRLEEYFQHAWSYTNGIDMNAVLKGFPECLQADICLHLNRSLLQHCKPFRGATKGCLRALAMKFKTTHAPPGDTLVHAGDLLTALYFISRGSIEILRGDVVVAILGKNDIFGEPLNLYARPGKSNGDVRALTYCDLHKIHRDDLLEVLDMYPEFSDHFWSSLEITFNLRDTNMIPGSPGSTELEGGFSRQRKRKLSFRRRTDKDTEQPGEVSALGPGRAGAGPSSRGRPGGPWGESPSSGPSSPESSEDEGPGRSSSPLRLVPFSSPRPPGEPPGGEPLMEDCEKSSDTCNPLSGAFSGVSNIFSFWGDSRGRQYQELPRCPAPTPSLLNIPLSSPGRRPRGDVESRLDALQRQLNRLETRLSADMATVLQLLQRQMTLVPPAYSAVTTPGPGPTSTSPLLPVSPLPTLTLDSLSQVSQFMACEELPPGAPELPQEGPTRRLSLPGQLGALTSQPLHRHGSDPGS
Chain of Protein smoothened (Homo sapiens) (Q99835 whole entry): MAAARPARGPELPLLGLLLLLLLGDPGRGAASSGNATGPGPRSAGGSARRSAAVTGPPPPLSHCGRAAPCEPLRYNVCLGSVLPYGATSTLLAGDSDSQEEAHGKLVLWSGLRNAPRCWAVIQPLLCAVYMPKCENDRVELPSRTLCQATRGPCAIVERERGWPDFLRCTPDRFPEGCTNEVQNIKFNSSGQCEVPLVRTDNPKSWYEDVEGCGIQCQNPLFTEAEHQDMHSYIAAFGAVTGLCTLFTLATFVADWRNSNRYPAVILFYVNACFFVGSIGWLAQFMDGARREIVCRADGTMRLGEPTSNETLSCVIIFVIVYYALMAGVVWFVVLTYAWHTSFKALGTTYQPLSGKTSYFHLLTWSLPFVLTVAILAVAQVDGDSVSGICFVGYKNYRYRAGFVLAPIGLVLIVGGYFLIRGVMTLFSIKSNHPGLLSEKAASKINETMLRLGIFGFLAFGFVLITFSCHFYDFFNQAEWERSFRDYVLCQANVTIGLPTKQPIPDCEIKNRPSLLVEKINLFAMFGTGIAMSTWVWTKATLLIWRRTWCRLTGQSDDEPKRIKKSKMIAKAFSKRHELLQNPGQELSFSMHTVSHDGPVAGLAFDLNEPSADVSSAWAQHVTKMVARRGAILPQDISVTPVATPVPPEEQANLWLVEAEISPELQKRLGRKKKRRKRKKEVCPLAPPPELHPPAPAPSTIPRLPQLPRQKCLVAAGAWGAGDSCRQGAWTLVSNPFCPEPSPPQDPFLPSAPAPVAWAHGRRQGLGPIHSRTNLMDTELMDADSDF

Structure (SMILES)	IC50 (Protein smoothened)	further results
C[C@@H]1CC[C@@H]([C@@H](C)C(=O)Nc2ccc(Cl)c(-c3ccccn3)c2)c2nc(CN3CCOCC3)ccc21	155 nM	IC50 [1]: 3310 nM; IC50 [2]: > 20000 nM
C[C@@H]1CC[C@@H]([C@@H](C)C(=O)Nc2ccc(Cl)c(-c3ccccn3)c2)[C@H]2CC(=O)C=C[C@H]21	> 1000 nM	–
C[C@@H]1CC[C@@H]([C@@H](C)C(=O)Nc2ccc(Cl)c(-c3ccccn3)c2)[C@H]2CC(=O)CC[C@H]21	290 nM	–
CS(=O)(=O)c1ccc(C(=O)Nc2ccc(Cl)c(-c3ccccn3)c2)c(Cl)c1	–	inhibition [3]: Dose-dependent effect; Activity (Medulloblastoma cell): Dose-dependent effect
C[C@@H]1CC[C@@H]([C@@H](C)C(=O)Nc2ccc(Cl)c(-c3ccccn3)c2)[C@H]2Cc3c(cnn3-c3ccccc3)C[C@H]21	327 nM	–
Cc1ccc2c(n1)[C@H]([C@@H](C)C(=O)Nc1ccc(Cl)c(-c3nc4ccccc4[nH]3)c1)CC[C@H]2C	45.9 to 46 nM	–
Cc1ccc(S(=O)(=O)/C=C/C#N)cc1	–	inhibition (HEK293): Active
Cc1ccc2c(n1)[C@H]([C@@H](C)C(=O)Nc1ccc(Cl)c(-c3nc4ccccc4s3)c1)CC[C@H]2C	282 nM	–

Continued, in another order:

IC50 (Protein smoothened)	Structure (SMILES)	further results
588 nM	Cc1ccc2c(n1)[C@H]([C@@H](C)C(=O)Nc1ccc(Cl)c(-c3nnc(-c4ccnn4C)o3)c1)CC[C@H]2C	–
212 nM	Cc1ccc2c(n1)[C@H]([C@@H](C)C(=O)Nc1ccc(Cl)c(-c3ccccn3)c1)CC[C@H]2C	IC50 [1]: > 15000 nM; IC50 [2]: 15000 nM
265 nM	Cc1ccc2c(n1)[C@H]([C@@H](C)C(=O)Nc1ccc(Cl)c(-c3nnc(-c4ccnn4C)s3)c1)CC[C@H]2C	–
1000 nM	Cc1ccc2c(n1)[C@H]([C@@H](C)C(=O)Nc1cccc(-c3ccc(OC(F)(F)F)cc3)c1C)CC[C@H]2C	–
476 nM	C[C@@H]1CC[C@@H]([C@@H](C)C(=O)Nc2ccc(Cl)c(-c3ccccn3)c2)[C@H]2Cc3c(c4ccccc4n3C)C[C@H]21	–
> 1000 nM	C[C@@H]1CC[C@@H]([C@@H](C)C(=O)Nc2ccc(Cl)c(-c3ccccn3)c2)C2=CC(=O)CC[C@H]21	–
> 1000 nM	Cc1ccc2c(n1)[C@H]([C@@H](C)C(=O)Nc1ccc(Cl)c(-c3noc(C)n3)c1)CC[C@H]2C	–
